Screens: PubChem, Sanford-Burnham Center for Chemical Genomics
A selection: hits, their analogues and other compounds. The true share with any hit is near 1.8%.
hiPSC survival – enhancers of human iPSC single-cell survival | hiPSC single-cell survival, ATPlite luminescence; 100% = ROCK inhibitor wells, 0% = DMSO | survival enhancement, % at 20 µM | 360,000 tested, 0.044% active | AID 602274; in the data active means survival enhancement above about 18%;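 further: cells exposed to compounds for 16 hours before the ATP read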
Lipid droplet – hepatic lipid droplet formation modulation. inhibition, % at 6.5 µM. 240,000 tested, 0.4% active. AML12 mouse hepatocytes, oleate lipid droplets, BODIPY imaging;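 active means lipid droplet intensity inhibited by at least 50%, with more than 500 cells counted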
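Assay system: AML12 mouse liver cells | Compound: 6.5 µM single-point dosing | Schedule: Overnight exposure | Technique: Fluorescence imaging, 20x objective, two fields per well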
TAG inh – reduces triacylglycerol accumulation in H9c2 cells. Nile Red lipid (TAG) fluorescence; cells loaded with 200 µM oleic acid. 230,000 tested, 0.66% active. AID 651582. inhibition, % at 12.5 µM;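 active means pattern-corrected inhibition of lipid staining of at least 50% with the nuclear-stain viability signal not falling by more than 50%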;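 further: 0% = DMSO wells and 100% = triacsin C control wells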
Jurkat NFkB inh – lowers PMA/ionomycin-induced NF-kB signal in Jurkat cells. PMA/ionomycin-induced NF-kB luciferase reporter, luminescence. inhibition, % at 4 µM. 330,000 tested, 0.53% active; in the data active means inhibition above about 50%
Gli-Sufu antag – blocks Gli-Sufu signaling in a luciferase reporter. Sufu-KO-LIGHT fibroblasts, Gli luciferase reporter luminescence. inhibition, % at 5 µM. 340,000 tested, 0.74% active;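 active means inhibition above about 55%, limit read from the data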;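 further: 0% = DMSO-treated cells and 100% = wells with medium but no cells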
697 NFkB inh – lowers PMA/ionomycin-induced NF-kB signal in 697 B cells. 697 B-cell NF-kB luciferase reporter, 16 h. inhibition, % at 4 µM. 330,000 tested, 0.33% active; in the data active means inhibition above about 35%
697 NFkB conf – lowers PMA/ionomycin-induced NF-kB signal in 697 B cells; 697 B-cell NF-kB luciferase, 16 h; inhibition, % at 4 µM; 2,000 tested, 35% active; shares compounds with 697 NFkB inh; in the data active means inhibition mostly above about 28%, no sharp cut-off; inactive means mostly below about 22%
Numbers without * were called inactive; i = inactive; . = no result shown.

SMILES	hiPSC survival	Lipid droplet	TAG inh	Jurkat NFkB inh	Gli-Sufu antag	697 NFkB inh	697 NFkB conf
O=[N+]([O-])c1ccccc1NC(=S)N/N=C/c1ccc(O)c(O)c1	0	7	14	-144	-3	-324	-180
CCOC(=O)NCc1ccccc1	-2	-5	-2	-4	3	-5	.
COc1cccc(NC(=O)c2cc(=O)c3ccccc3o2)c1	0	15	.	-32	-18	-13	.
COc1cc2ncnc(NCCCN3CCOCC3)c2cc1OC	2	2	13	1	6	8	.
CCN1C(C(=O)Nc2cc(C)on2)=C(O)c2ccccc2S1(=O)=O	2	.	.	-5	1	9	.
CCOc1ccc(OCc2cccc(C(=O)N/N=C/c3cccnc3)c2)cc1	-3	-29	.	41	-153	67*	52*
O=C(c1cccs1)N(Cc1nc2sc3c(c2c(=O)[nH]1)CCCC3)C1CCCC1	1	1	-5	-15	-1	-324	-300
Cc1ccc(C(=O)Nc2ccc(Cl)cc2C(F)(F)F)c(Cl)c1	0	1	.	-20	-31	-22	.
Cc1ccnc(N/N=C/c2ccccc2)n1	0	1	.	-75	-69	-69	.
COc1ccc2[nH]c3c(c2c1)CCN1C(=O)C(CC(=O)NCCC2=CCCCC2)C[C@H](C(=O)N2CCOCC2)[C@@]31CCC1CCCC1 (stereo partly drawn)	-2	.	1	.	-12	-8	.
COc1cccc(-c2cnc3c(NC=O)cc(-c4cccc(NC(C)=O)c4)cn23)c1	1	.	25	.	.	.	.
CCCS(=O)(=O)Nc1cccc(-c2ccc3nnc(C)n3n2)c1	2	18	.	9	17	39*	39*
C/C(=N\Nc1nncc2ccccc12)c1ccc(C(C)(C)C)cc1	0	-6	.	-65	-71	-57	.
COc1cccc(OC)c1C(=O)Nc1cc(Cl)ccc1N1CCOCC1	7	-4	.	-9	-4	39*	-4
COc1ccc(CN2CCC(C(=O)Nc3ccc(Oc4cccnc4)cc3)CC2)cc1	0	-6	-2	23	32	9	.
COc1cc(NC(=O)C2CCCN2S(=O)(=O)c2ccc3c(c2)CC(C)N3C(C)=O)cc(OC)c1 (stereo not drawn)	1	9	.	-10	47	12	.
COc1ccc2[nH]c3c(c2c1)CCN1C(=O)C(CC(=O)NCc2cccc(C(F)(F)F)c2)C[C@H](C(=O)N(C(C)C)C(C)C)[C@@]31C (stereo partly drawn)	1	.	37	.	1	35*	24
CCC1CCCCN1Cc1c(O)ccc2c(=O)c(-c3ccccc3)coc12 (stereo not drawn)	-1	-2	1	6	17	-18	.
CCn1c(=O)c2cc(C(=O)N3CCCC3)sc2c2ccccc21	.	-11	.	-8	.	53*	32*
COc1cccc(N2CCN(C(=O)c3ccc(CS(=O)Cc4ccc(C)cc4)o3)CC2)c1 (stereo not drawn)	0	-2	.	-5	-9	-16	.
O=C(OCn1ncc(Br)c(Br)c1=O)c1ccc(F)cc1	-3	-10	145	27	-1	-37	.
CCn1c(=O)cc(SCC(=O)N2CCN(C)CC2)c2ccccc21	4	0	28	-4	26	42*	34*
CCn1c(=O)cc(SCC(=O)N2CCC(C)CC2)c2ccccc21	-1	.	.	11	14	59*	45*
CC(C)C(=O)N1CCN(c2ccccc2NC(=O)COc2ccc(C3CCCCC3)cc2)CC1	2	-24	-17	10	8	-27	.
Cc1cc(NC(=O)COC(=O)C2CSC3(C)CCC(=O)N23)ccc1Br (stereo not drawn)	0	.	-8	-1	-22	24	.
SMILES	hiPSC survival	Lipid droplet	TAG inh	Jurkat NFkB inh	Gli-Sufu antag	697 NFkB inh	697 NFkB conf
CCC(C)(C)NC(=O)C(c1ccc(OC)cc1)N(Cc1ccc(OC)cc1)C(=O)CCC(=O)Nc1cc(C)on1 (stereo not drawn)	0	17	.	3	-8	20	.
COc1cccc(CNS(=O)(=O)c2ccc3c(c2)oc(=O)n3C)c1	0	-15	-13	-21	4	-51	.
CC(=O)c1sc(NC(=O)c2ccco2)nc1-c1ccccc1	0	.	-7	-14	-55	-63	.
Cc1ccnc2c1ccc1ccccc12	0	-1	.	-2	-5	9	.
CCCCCCn1c(-c2ccco2)nc2oc3cc(OC)ccc3c(=O)c2c1=O	6	9	.	7	22	42*	35*
CC(C)(CNC(=O)C1CCCN1C(=O)c1cccs1)N1CCOCC1 (stereo not drawn)	1	7	-19	-1	0	57*	-7
Cc1nnc2ccc(-c3cccc(NS(=O)(=O)c4ccccc4[N+](=O)[O-])c3)nn12	0	.	19	-9	14	40*	28
CCCCNC(=O)c1c(N)n(/N=C/c2ccccn2)c2nc3ccccc3nc12	.	.	.	-1	.	47*	44*
COc1ccc(OCc2cccc(C(=O)Nc3cc(C)on3)c2)cc1	-2	3	.	11	-136	91*	77*
CC(C)C(=O)Nc1ccc(NC(=O)c2ccc3c(c2)OCO3)cc1	0	26	-4	-12	3	50*	43*
Cc1c(C(=O)NCc2ccc(F)cc2)sc(=O)n1Cc1ccccc1	-1	.	-18	.	.	.	.
Cc1ccccc1NC(=O)CN1C(=O)NC2(CCc3ccccc32)C1=O (stereo not drawn)	2	.	-21	1	-2	21	.
COc1ccccc1C(=O)NC(=S)Nc1cccnc1Cl	-1	-5	.	-125	-52	-250	-332
CC1=CC(C)(C)Nc2ccc(OC(=O)CCN3C(=O)c4ccccc4C3=O)cc21	-2	2	54*	15	10	41*	14
CC(C)COc1cccc(C(=O)Nc2ccc(S(=O)(=O)N3CCOCC3)cc2)c1	0	15	.	-14	5	-38	.
COc1ccc(CCNC(=O)CN2CCN(Cc3ccccc3F)C2=O)cc1OC	-1	9	-4	9	4	15	.
CC(=O)Oc1ccc(C(=O)Nc2cc(C)on2)cc1	-1	2	.	-9	-33	-40	.
CC(Sc1nc(N)cc(=O)[nH]1)C(=O)NNC(=O)c1cccc(Cl)c1 (stereo not drawn)	0	.	1	-17	4	13	.
COc1cccc(CNC(=O)[C@@H]2CCCN2C(=O)[C@H]2CCCCN2)c1	-1	.	.	.	.	.	.
C=CCn1c(C)cc(C(=O)CN2C(=O)NC3(CCCc4ccccc43)C2=O)c1C (stereo not drawn)	3	27	.	-1	-18	-21	.
COc1ccc(CCN2C(=O)C3C(C2=O)C2C=CC3C23CC3)cc1OC (stereo not drawn)	1	-12	2	10	7	8	.
Cn1c(=O)cc(SCC(=O)N2CCN(C3CCCCC3)CC2)c2ccccc21	0	.	25	-9	18	38*	23
CCOC(=O)C1CCN(c2ncnc3c2cnn3-c2ccc(OC)cc2)CC1	4	0	.	-4	7	47*	36*
